This sample holds only a part of the variants without activity.
B1: tRNA (parent)
chain: GUUCCGUUGGCGUAAUGGUAACGCGUCUCCCUCCUAAGGAGAAGACUGCGGGUUCGAGUCCCGUACGGAACG

Variants of: B1
Assay: yeast fitness relative to wild type (ratio to wild type); higher = fitter; tRNA-Arg(CCU), competitive growth, 37 C, YPD
Method in brief: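 Gene amplicons from the start population and from each of six end populations were read by 100-nucleotide paired-end sequencing. Those end populations came from pooled Saccharomyces cerevisiae strains carrying tRNA-Arg(CCU) gene variants at the native locus, competed in YPD at 37°C for 24 hours. Fitness relative to wild type was worked out from changes in genotype frequencies. Genotypes needed ≥ 100 starting reads, and estimates < 0.5 were set to 0.5.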

| Variant | yeast fitness |
| --- | --- |
| C27G G39A C61G C62G | ≤ 0.5 |
| C27G G39A C66U G68C | 0.575 |
| C27G G39A G67A | 0.59 |
| C27G G39C | 0.585 |
| C27G G39C A69U | 0.566 |
| C27G G39C C61U | 0.577 |
| C27G G39C G52A | ≤ 0.5 |
| C27G G41A A57C C62A | ≤ 0.5 |
| C27G G41C | 1.01 |
| C27G G41C C66U | 0.747 |
| C27G G41C G68C | 0.626 |
| C27G G44C A45G A65G | ≤ 0.5 |
| C27G G44C A45G U64G | ≤ 0.5 |
| C27G G48A | 0.565 |
| C27G G48A C60G | 0.751 |
| C27G G48A C60U | ≤ 0.5 |
| C27G G48A G51A | 0.527 |
| C27G G48A G67C A69U | 0.525 |
| C27G G48C | 0.632 |
| C27G G48C A57U | ≤ 0.5 |
| C27G G48C A69G | ≤ 0.5 |
| C27G G48C G52C C62G | ≤ 0.5 |
| C27G G48C G56C | ≤ 0.5 |
| C27G G50A | 0.654 |

| Variant | yeast fitness |
| --- | --- |
| C27G G50A C55G C62G G67U | ≤ 0.5 |
| C27G G50C C60G | ≤ 0.5 |
| C27G G51A G63C | ≤ 0.5 |
| C27G G52A C60G A69U A70C | 0.514 |
| C27G G52C | 0.549 |
| C27G G56A | 0.614 |
| C27G G56A A65G | 0.535 |
| C27G G56A A70U | 0.531 |
| C27G G63A C66G | ≤ 0.5 |
| C27G G67A | 0.637 |
| C27G G67C | 0.677 |
| C27G G68A | 0.607 |
| C27G U28A | 0.596 |
| C27G U28A A65U A70U | 0.558 |
| C27G U28A C30G C31U A40G G67A | ≤ 0.5 |
| C27G U28A C30G C31U G67A | 0.519 |
| C27G U28C A45C G48A C55A | 0.601 |
| C27G U28C C61U | ≤ 0.5 |
| C27G U28C C62G | ≤ 0.5 |
| C27G U28C G52A C60G G68U A69C | ≤ 0.5 |
| C27G U28G A36U A45U C49G | ≤ 0.5 |
| C27G U32A | 0.539 |
| C27G U32A G39A | 0.572 |
| C27G U32A G41A | 0.671 |

| Variant | yeast fitness |
| --- | --- |
| C27G U32C | 0.935 |
| C27G U32C A42C G48C C55G C60U | ≤ 0.5 |
| C27G U32C A42C G48C C55G C60U G68C | ≤ 0.5 |
| C27G U32C A57G | 0.578 |
| C27G U32C U54C C62U | ≤ 0.5 |
| C27G U32G | ≤ 0.5 |
| C27G U32G A36C C46G A70U | ≤ 0.5 |
| C27G U32G A42C | ≤ 0.5 |
| C27G U47C | 0.652 |
| C27G U47G C49U C66U | 0.584 |
| C27G U53A G63A | ≤ 0.5 |
| C27G U53C | ≤ 0.5 |
| C27G U53G A70G | ≤ 0.5 |
| C27U A36C | 0.541 |
| C27U A36C C61U | ≤ 0.5 |
| C27U A36C G39C G48C G63U | 0.547 |
| C27U A36C G39C G48C G63U A70U | 0.636 |
| C27U A36C G56C G68A A70U | ≤ 0.5 |
| C27U A36C G68C | 0.602 |
| C27U A36G A37G G56C | ≤ 0.5 |
| C27U A36G G50A G58A A69C | ≤ 0.5 |
| C27U A36G U47G G50A | ≤ 0.5 |
| C27U A36U | 0.638 |
| C27U A36U A43G C46U | 0.559 |

| Variant | yeast fitness |
| --- | --- |
| C27U A36U G38C A43C | ≤ 0.5 |
| C27U A36U G38C A43C C66U | ≤ 0.5 |
| C27U A36U G38C A43C G63A | ≤ 0.5 |
| C27U A36U G44A | ≤ 0.5 |
| C27U A36U U54A A69C | 0.624 |
| C27U A37C | 0.664 |
| C27U A37C A40U A43U | 0.541 |
| C27U A37C A40U A43U A65U | ≤ 0.5 |
| C27U A37G | 0.899 |
| C27U A37U | 0.626 |
| C27U A37U C66U | 0.542 |
| C27U A40C | 0.809 |
| C27U A40C G58A A70C | 0.511 |
| C27U A40G C55U G56A U64G A69U | ≤ 0.5 |
| C27U A42C | 0.997 |
| C27U A42U | 1.09 |
| C27U A42U C62U | 0.559 |
| C27U A42U U53G G68C | 0.545 |
| C27U A43C | 0.965 |
| C27U A43C A69U | 0.882 |
| C27U A43C A70U | 0.749 |
| C27U A43C C60A | ≤ 0.5 |
| C27U A43C G68U | 0.612 |
| C27U A43C U59A | 0.645 |

| Variant | yeast fitness |
| --- | --- |
| C27U A43C U59A C62U | 0.517 |
| C27U A43G | 0.898 |
| C27U A43G G52C C62U G63A | ≤ 0.5 |
| C27U A43U C55U A69C | ≤ 0.5 |
| C27U A45C C55G G58C | ≤ 0.5 |
| C27U A45G C49G A65C | ≤ 0.5 |
| C27U A45U C66U | 0.7 |
| C27U A57C | 0.676 |
| C27U A57G | 0.959 |
| C27U A57U | 0.668 |
| C27U A65C A70C | 0.69 |
| C27U A69C | 1.01 |
| C27U A70C | 1.03 |
| C27U A70G | 0.988 |
| C27U A70U | 0.988 |
| C27U C29A | 0.737 |
| C27U C29A A36U A40C G52C | 0.583 |
| C27U C29A C55G A65G | ≤ 0.5 |
| C27U C29A G38C A57G A65C C66A | ≤ 0.5 |
| C27U C29G A42G | ≤ 0.5 |
| C27U C29G A57C C61A | ≤ 0.5 |
| C27U C29G C46A | 0.539 |
| C27U C29G C55U A65G C66A | ≤ 0.5 |
| C27U C29G C61U | 0.675 |

| Variant | yeast fitness |
| --- | --- |
| C27U C29U | 0.792 |
| C27U C29U A36C | ≤ 0.5 |
| C27U C29U C49G | ≤ 0.5 |
| C27U C29U C49G A69G | ≤ 0.5 |
| C27U C29U C49U | 0.71 |
| C27U C29U C60U A69G | 0.565 |
| C27U C30A | 0.773 |
| C27U C30G A40C G44A G52A A70U | ≤ 0.5 |
| C27U C30G A40G G51C | ≤ 0.5 |
| C27U C30G A40G G51C U64C | ≤ 0.5 |
| C27U C30G U32C A70U | 0.585 |
| C27U C30U | 0.825 |
| C27U C30U A40U G48C G63A | 0.535 |
| C27U C30U C34G A37C A57G C61A | ≤ 0.5 |
| C27U C30U C46U U54G A70G | 0.655 |
| C27U C30U C62A | 0.564 |
| C27U C30U U53A | 0.62 |
| C27U C30U U53A A65G A69C | ≤ 0.5 |
| C27U C30U U53A A69C | 0.507 |
| C27U C30U U53A C66U | ≤ 0.5 |
| C27U C31A A57U | ≤ 0.5 |
| C27U C31A A69C | 0.598 |
| C27U C31A G44C A70G | ≤ 0.5 |
| C27U C31A G63A | ≤ 0.5 |

| Variant | yeast fitness |
| --- | --- |
| C27U C31G | 0.713 |
| C27U C31G A43C C49G G52C | ≤ 0.5 |
| C27U C31G A43C C49G G52C U59A | 0.54 |
| C27U C31G A43C C49G G52C U59G | ≤ 0.5 |
| C27U C31G A69U | 0.624 |
| C27U C31G C55G | ≤ 0.5 |
| C27U C31U | 1.07 |
| C27U C31U A40U A45U C49G A65C | ≤ 0.5 |
| C27U C31U A40U A45U C49G G63A | 0.589 |
| C27U C31U G51C C66A | ≤ 0.5 |
| C27U C31U G67C | 0.727 |
| C27U C31U U53C A70U | ≤ 0.5 |
| C27U C33A | 0.618 |
| C27U C33A A40C | 0.574 |
| C27U C33A C60U C62G | ≤ 0.5 |
| C27U C33G A43G | ≤ 0.5 |
| C27U C33G A43G A45C C55A | ≤ 0.5 |
| C27U C33G A43G A57G C61U C62U | 0.509 |
| C27U C33G A43G G48A G52A | ≤ 0.5 |
| C27U C33G A43G U53C A57G C61U C62U A70G | ≤ 0.5 |
| C27U C33G C34G G44A G50A G52A G56A | ≤ 0.5 |
| C27U C33G C34U C61U G67A G68C | ≤ 0.5 |
| C27U C33G C55G C61U | 0.539 |

— the RNAGym collection of RNA variant scans (doi:10.1126/science.aae0568)
